Data reported in ChEMBL document CHEMBL1955776, “Synthesis and biological evaluation of sulfonyl acrylonitriles as novel inhibitors to peritoneal carcinomatosis” (Bioorg Med Chem Lett, 2012).
Activity calls are given as the source filed them. No cut-off for these calls is given here.

What was measured:
[1] = Antitumor activity against human SU86 cells co-cultured with mesothelial cell monolayers using D-luciferin as substrate at 10 uM by firefly luciferase reporter gene assay relative to control; assay type: functional
How it was run: (§1)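 Luciferase-tagged cancer cells were treated in suspension at a final 10 μM, then overlaid on confluent mesothelial monolayers. Adherent surviving cells were read by D-luciferin bioluminescence, taken as living cell number. Efficacy = luminescence with analog / luminescence with DMSO; mean ± SEM, n = 3.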

SK-OV-3 [2] = assay: Antitumor activity against human SKOV3 cells co-cultured with mesothelial cell monolayers using D-luciferin as substrate at 10 uM by firefly luciferase reporter gene assay relative to control; assay type: functional; how it was run: as §1
A2780 [3] = assay: Antitumor activity against human A2780 cells co-cultured with mesothelial cell monolayers using D-luciferin as substrate at 10 uM by firefly luciferase reporter gene assay relative to control; assay type: functional; how it was run: as §1
BXPC-3 [4] = assay: Antitumor activity against human BxPC3 cells co-cultured with mesothelial cell monolayers using D-luciferin as substrate at 10 uM by firefly luciferase reporter gene assay relative to control; assay type: functional; how it was run: as §1
A2780 [5] = assay: Antitumor activity against human A2780 cells co-cultured with mesothelial cell monolayers by firefly luciferase reporter gene assay; assay type: functional, cell-based
How it was run: (§2)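 Co-culture implantation model: cancer cells carrying a constitutive firefly luciferase plasmid were held in suspension with analog, then overlaid on confluent mesothelial cell monolayers. Cells that adhered and survived were read by bioluminescence with D-luciferin. IC50 values came from concentration–response runs and are reported as mean ± SEM.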

[6] = Antitumor activity against human SU86 cells co-cultured with mesothelial cell monolayers by firefly luciferase reporter gene assay; assay type: functional, cell-based; how it was run: as §2
BXPC-3 [7] = assay: Antitumor activity against human BxPC3 cells co-cultured with mesothelial cell monolayers by firefly luciferase reporter gene assay; assay type: functional, cell-based; how it was run: as §2
SK-OV-3 [8] = assay: Antitumor activity against human SKOV3 cells co-cultured with mesothelial cell monolayers by firefly luciferase reporter gene assay; assay type: functional, cell-based; how it was run: as §2
SK-OV-3 [9] = assay: Induction of apoptosis in human SKOV3 cells co-cultured with mesothelial cell monolayers assessed as PARP cleavage at 7.5 uM after 5 hrs by Western blot analysis; assay type: functional, cell-based
A2780 [10] = assay: Antitumor activity against human A2780 cells xenografted in nu/nu mouse peritoneal carcinomatosis model assessed as inhibition of intraperitoneal implantation at 5 mg/kg, ip administered every 3 days for 14 days by luciferase reporter gene assay; assay type: functional, organism-based; parameters: dose 5 mg/kg
How it was run: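 Athymic 5-week-old female nu/nu mice were randomized to 5 mg/kg drug IP or an equal volume of vehicle (4:1 PEG400:EtOH), given 4 h before IP injection of 1.5 × 10^6 A2780-luc cells, then every three days for 14 days. Implants were imaged weekly by bioluminescence after IP D-luciferin. Day-14 abdominal signal was compared with vehicle controls.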

Mus musculus = assay: Toxicity in human A2780 cells xenografted nu/nu mouse at 5 mg/kg, ip administered every 3 days for 14 days; assay type: organism-based; parameters: dose 5 mg/kg, route intraperitoneal; conditions: in vivo
How it was run: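 Body weight was followed in athymic female nu/nu mice carrying IP A2780-luc cells and given 5 mg/kg IP in 4:1 PEG400:EtOH, starting 4 h before cell injection and repeated every three days over 14 days.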

[11] = target: CASP8 and FADD-like apoptosis regulator (Homo sapiens) (UniProt O15519); assay: Inhibition of cFLIP-L in human SU86 cells assessed as restoration of death receptor signaling-mediated apoptosis; assay type: cell-based
CASP8 and FADD-like apoptosis regulator (Homo sapiens), sequence (O15519 whole entry, looked up): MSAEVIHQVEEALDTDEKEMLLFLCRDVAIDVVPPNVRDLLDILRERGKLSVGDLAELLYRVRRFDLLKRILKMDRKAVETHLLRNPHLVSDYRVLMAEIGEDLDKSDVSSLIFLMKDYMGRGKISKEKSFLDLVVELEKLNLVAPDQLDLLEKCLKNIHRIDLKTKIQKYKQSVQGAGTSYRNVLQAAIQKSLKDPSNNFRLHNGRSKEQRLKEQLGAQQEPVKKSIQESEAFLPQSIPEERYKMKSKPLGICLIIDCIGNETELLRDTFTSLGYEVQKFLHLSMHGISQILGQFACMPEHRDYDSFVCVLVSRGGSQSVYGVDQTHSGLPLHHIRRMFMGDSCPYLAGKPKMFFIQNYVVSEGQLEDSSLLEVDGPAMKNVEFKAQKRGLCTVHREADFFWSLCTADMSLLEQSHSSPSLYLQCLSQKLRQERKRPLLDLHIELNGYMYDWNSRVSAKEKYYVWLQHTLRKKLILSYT

[12] = target: CASP8 and FADD-like apoptosis regulator (Homo sapiens) (UniProt O15519); assay: Inhibition of cFLIP-L in human BxPC3 cells assessed as restoration of death receptor signaling-mediated apoptosis; assay type: cell-based; conditions: BXPC-3
[13] = target: CASP8 and FADD-like apoptosis regulator (Homo sapiens) (UniProt O15519); assay: Inhibition of cFLIP-L in human A2780 cells assessed as restoration of death receptor signaling-mediated apoptosis; assay type: cell-based
[14] = target: CASP8 and FADD-like apoptosis regulator (Homo sapiens) (UniProt O15519); assay: Inhibition of cFLIP-L in human SKOV3 cells assessed as restoration of death receptor signaling-mediated apoptosis; assay type: cell-based; conditions: SK-OV-3

IC50 (A2780 [5]) | IC50 [6] | IC50 (BXPC-3 [7]) | IC50 (SK-OV-3 [8]) | SMILES | Ratio [1] | Ratio (SK-OV-3 [2]) | Ratio (A2780 [3]) | Ratio (BXPC-3 [4]) | Activity (SK-OV-3 [9]) | inhibition (A2780 [10]) | Activity (Mus musculus) | inhibition [11] | inhibition [12] | inhibition [13] | inhibition [14]
 |  |  |  | CC(C)(C(=O)N1CCOCC1)c1ccc(S(=O)(=O)/C=C/C#N)cc1 | 0.94 | 1.01 | 0.66 | 0.85 |  |  |  |  |  |  | 
 |  |  |  | C=CS(=O)(=O)c1ccc(C(C)(C)C)cc1 | 0.8 | 1.05 | 1.16 | 0.84 |  |  |  |  |  |  | 
 |  |  |  | CC(C)(C(=O)NC1CCCCC1)c1ccc(S(=O)(=O)/C=C/C#N)cc1 | 0.43 | 0.6 | 0.2 | 0.22 |  |  |  |  |  |  | 
 |  |  |  | CN1CCN(C(=O)C(C)(C)c2ccc(S(=O)(=O)/C=C/C#N)cc2)CC1 | 0.95 | 1.09 | 0.95 | 0.98 |  |  |  |  |  |  | 
 |  |  |  | CC(C)(C(=O)O)c1ccc(S(=O)(=O)/C=C/C#N)cc1 | 0.89 | 1.07 | 1.08 | 0.92 |  |  |  |  |  |  | 
 |  |  |  | CC(C)(C)c1ccc(S(=O)(=O)/C=C/c2ccccc2)cc1 | 0.97 | 1.17 | 1.13 | 1.01 |  |  |  |  |  |  | 
 |  |  |  | C/C=C/S(=O)(=O)c1ccc(C(C)(C)C)cc1 | 0.99 | 1.08 | 1.15 | 0.99 |  |  |  |  |  |  | 
2.4 µM | 7.3 µM | 4.1 µM | 10.9 µM | COc1cccc(NC(=O)C(C)(C)c2ccc(S(=O)(=O)/C=C/C#N)cc2)c1 | 0.65 | 0.98 | 0.55 | 0.62 | Active |  |  |  |  |  | 
2.7 µM | 7.5 µM | 4.1 µM | 9.9 µM | CC(C)(C(=O)Nc1ccccc1)c1ccc(S(=O)(=O)/C=C/C#N)cc1 | 0.52 | 0.55 | 0.17 | 0.22 | Active | Active | Non-toxic |  |  |  | 
 |  |  |  | CC(C)(C)c1ccc(S/C=C/C#N)cc1 | 1.03 | 0.92 | 1.06 | 1.08 |  | inactive | Non-toxic |  |  |  | 
 |  |  |  | CCOC(=O)/C=C/S(=O)(=O)c1ccc(C(C)(C)C)cc1 | 0.52 | 0.67 | 0.39 | 0.2 |  |  |  |  |  |  | 
3.3 µM | 7.6 µM | 4.2 µM | 12.9 µM | CC(C)CNC(=O)C(C)(C)c1ccc(S(=O)(=O)/C=C/C#N)cc1 | 0.29 | 0.47 | 0.05 | 0.24 | Active | Active | Non-toxic |  |  |  | 
 |  |  |  | CC(C)(C)c1ccc(S(=O)(=O)/C=C/C(N)=O)cc1 | 0.59 | 0.5 | 0.77 | 0.44 |  |  |  |  |  |  | 
 |  |  |  | CC(C)(C(=O)NCc1ccccn1)c1ccc(S(=O)(=O)/C=C/C#N)cc1 | 0.29 | 0.47 | 0.05 | 0.24 |  |  |  |  |  |  | 
2.6 µM | 5.9 µM | 3.7 µM | 7.6 µM | CC(C)(C)c1ccc(S(=O)(=O)/C=C/C#N)cc1 [BAY-11-7085] | 0.13 | 0.32 | 0.04 | 0.07 | Active | Active | Non-toxic | Active | Active | Active | Active
 |  |  |  | C#CCNC(=O)C(C)(C)c1ccc(S(=O)(=O)/C=C/C#N)cc1 | 0.65 | 0.93 | 0.63 | 0.64 |  |  |  |  |  |  | 
 |  |  |  | CC(C)(C(=O)N1CCCCC1)c1ccc(S(=O)(=O)/C=C/C#N)cc1 | 0.51 | 0.51 | 0.08 | 0.25 |  |  |  |  |  |  | 
3.4 µM | 8.7 µM | 4.1 µM | 11.4 µM | CC(C)(C(=O)NCc1ccc(Cl)cc1)c1ccc(S(=O)(=O)/C=C/C#N)cc1 | 0.43 | 0.63 | 0.15 | 0.27 | Active |  |  |  |  |  | 
